The results in this text go back to ChEMBL document CHEMBL2034859, “Simple, fast and efficient synthesis of β-keto esters from the esters of heteroaryl compounds, its antimicrobial study and cytotoxicity towards various cancer cell lines” (Bioorg Med Chem Lett, 2012).

Common to all, as to type: functional
In assay [1] the test system is HCT-116. Put plainly: Cytotoxicity against human HCT116 cells at 1000 nM after 48 hrs by WST-1 assay. Put shortly:
(§1)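 Cells from ATCC were grown in DMEM with 10% heat-inactivated FBS at 37 °C in 5% CO2. Log-phase cells were seeded at 5 × 10^3 per well and left to recover overnight. They were then exposed to a range of compound concentrations for 48 h, with 0.2% DMSO as the vehicle control. CCK-8 (WST) reagent was added for 2 h and absorbance was measured.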

Assay [2] concerns ACHN. Put plainly: Cytotoxicity against human ACHN cells at 1000 nM after 48 hrs by WST-1 assay. The method, boiled down:
as §1

For assay [3], the system named is NCI-H460. Put plainly: Cytotoxicity against human NCI-H460 cells at 1000 nM after 48 hrs by WST-1 assay. Put shortly: (§2)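 Cells from ATCC, grown in DMEM with 10% heat-inactivated FBS at 37 °C in humidified 5% CO2. Log-phase cells seeded at 5 × 10^3 cells/well and left to recover overnight, then exposed to varying compound concentrations for 48 h. Controls received medium with 0.2% DMSO vehicle. CCK-8 ([…]) reagent added at 5 µL/well for 2 h, then absorbance read.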
For orientation: Formazan colour is commonly taken as a measure of viable cells.

The test system of assay [4] is Calu-1. Description: Cytotoxicity against human Calu1 cells at 1000 nM after 48 hrs by WST-1 assay. Put shortly: as §1
Assay [5] relates to PANC-1. Put plainly: Cytotoxicity against human PANC1 cells at 1000 nM after 48 hrs by WST-1 assay. The method, boiled down:
as §2

As for `Nc1ccn([C@@H]2O[C@H](CO)[C@@H](O)C2(F)F)c(=O)n1` [GEMCITABINE], the Activity in assay [1] is listed as 74%; in assay [2], 73%; in assay [3] it was 73%; in assay [4], 71%; in assay [5] it was 79%.
For the molecule `CN1CC[C@H](c2c(O)cc(O)c3c(=O)cc(-c4ccccc4Cl)oc23)[C@H](O)C1` [ALVOCIDIB], the Activity worked out at 78% in assay [1]; 71% in assay [2]; 71% in assay [3]; 88% in assay [4]; 74% in assay [5].
